Measurements: ChEMBL document CHEMBL2203168, “Amine linked flavonoid dimers as modulators for P-glycoprotein-based multidrug resistance: structure-activity relationship and mechanism of modulation” (J Med Chem, 2012)
Values after ≈ are worked out from the molar mass of the structure shown.

Legend:
Homo sapiens [1] = species on record: Homo sapiens; test: Reduction in P-gp-mediated drug uptake in human MDA435/LCC6MDR cells at 10 uM for 120 mins by HPLC analysis relative to parental cells; type: cell-based
Outline: (§1)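 7.5 × 10⁶ LCC6 or LCC6MDR cells in 5 mL DMEM incubated with compound at 10 or 100 μM for 120 min at 37 °C. Cells washed, lysed by freeze–thaw in acetonitrile with 20% formic acid, and processed. Compound quantified by normal-phase HPLC-UV at 315 nm against a chloroform calibration curve of 0.25–25 μg/mL. N = 1–2.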

Homo sapiens [2] = species on record: Homo sapiens; test: Inhibition of P-gp-mediated paclitaxel resistance in human LCC6MDR cells assessed as fold decrease in paclitaxel IC50 for cytotoxic activity at 0.5 uM after 5 days by MTS assay relative to parental cells; type: cell-based
[3] = Reversal of P-gp-mediated doxorubicin-resistance in human LCC6MDR cells after 5 days by MTS assay; type: cell-based; settings: 120 h
[4] = Reversal of P-gp-mediated vinblastin-resistance in human LCC6MDR cells after 5 days by MTS assay; type: cell-based; settings: 120 h
[5] = Reversal of P-gp-mediated paclitaxel-resistance in human LCC6MDR cells after 5 days by MTS assay; type: cell-based; settings: 120 h
[6] = Reversal of P-gp-mediated mitoxantrone-resistance in human LCC6MDR cells after 5 days by MTS assay; type: cell-based; settings: 120 h
[7] = Reversal of P-gp-mediated vincristine-resistance in human LCC6MDR cells after 5 days by MTS assay; type: cell-based; settings: 120 h
L929 = test: Cytotoxicity against mouse L929 cells after 72 hrs; type: cell-based; settings: L929, 72 h
Outline: (§2)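 Cells seeded at 1 × 10⁴ per well in supplemented DMEM and given graded doses of dimer for 72 h at 37 °C, 5% CO₂. Survival measured and IC50 derived. N = 1–3 independent experiments, mean ± SEM.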

[8] = Reversal of P-gp-mediated daunorubicin-resistance in human LCC6MDR cells after 5 days by MTS assay; type: cell-based; settings: 120 h
Homo sapiens [9] = species on record: Homo sapiens; test: Reduction in P-gp-mediated drug uptake in human MDA435/LCC6MDR cells at 100 uM for 120 mins by HPLC analysis relative to parental cells; type: cell-based; outline: as §1
Homo sapiens [10] = species on record: Homo sapiens; test: Inhibition of P-gp-mediated paclitaxel resistance in human LCC6MDR cells assessed as fold decrease in paclitaxel IC50 for cytotoxic activity at 1 uM after 5 days by MTS assay relative to parental cells; type: cell-based
[11] = Therapeutic index, ratio of IC50 for L929 cells to EC50 for reversing paclitaxel resistance in human MDA435/LCC6MDR cells; type: cell-based; settings: L929 cells (IC50) and MDA435/LCC6MDR cells (EC50)
[12] = molecular target: Multidrug resistance-associated protein 1 (Homo sapiens, UniProt P33527); test: Inhibition of MRP1-mediated doxorubicin resistance in human 2008/MRP1 cells assessed as fold decrease in doxorubicin IC50 for cytotoxic activity at 0.5 uM after 5 days by MTS assay relative to parental cell; type: cell-based; settings: 2008/mrp1, 120 h
Chain of Multidrug resistance-associated protein 1 (P33527 whole entry): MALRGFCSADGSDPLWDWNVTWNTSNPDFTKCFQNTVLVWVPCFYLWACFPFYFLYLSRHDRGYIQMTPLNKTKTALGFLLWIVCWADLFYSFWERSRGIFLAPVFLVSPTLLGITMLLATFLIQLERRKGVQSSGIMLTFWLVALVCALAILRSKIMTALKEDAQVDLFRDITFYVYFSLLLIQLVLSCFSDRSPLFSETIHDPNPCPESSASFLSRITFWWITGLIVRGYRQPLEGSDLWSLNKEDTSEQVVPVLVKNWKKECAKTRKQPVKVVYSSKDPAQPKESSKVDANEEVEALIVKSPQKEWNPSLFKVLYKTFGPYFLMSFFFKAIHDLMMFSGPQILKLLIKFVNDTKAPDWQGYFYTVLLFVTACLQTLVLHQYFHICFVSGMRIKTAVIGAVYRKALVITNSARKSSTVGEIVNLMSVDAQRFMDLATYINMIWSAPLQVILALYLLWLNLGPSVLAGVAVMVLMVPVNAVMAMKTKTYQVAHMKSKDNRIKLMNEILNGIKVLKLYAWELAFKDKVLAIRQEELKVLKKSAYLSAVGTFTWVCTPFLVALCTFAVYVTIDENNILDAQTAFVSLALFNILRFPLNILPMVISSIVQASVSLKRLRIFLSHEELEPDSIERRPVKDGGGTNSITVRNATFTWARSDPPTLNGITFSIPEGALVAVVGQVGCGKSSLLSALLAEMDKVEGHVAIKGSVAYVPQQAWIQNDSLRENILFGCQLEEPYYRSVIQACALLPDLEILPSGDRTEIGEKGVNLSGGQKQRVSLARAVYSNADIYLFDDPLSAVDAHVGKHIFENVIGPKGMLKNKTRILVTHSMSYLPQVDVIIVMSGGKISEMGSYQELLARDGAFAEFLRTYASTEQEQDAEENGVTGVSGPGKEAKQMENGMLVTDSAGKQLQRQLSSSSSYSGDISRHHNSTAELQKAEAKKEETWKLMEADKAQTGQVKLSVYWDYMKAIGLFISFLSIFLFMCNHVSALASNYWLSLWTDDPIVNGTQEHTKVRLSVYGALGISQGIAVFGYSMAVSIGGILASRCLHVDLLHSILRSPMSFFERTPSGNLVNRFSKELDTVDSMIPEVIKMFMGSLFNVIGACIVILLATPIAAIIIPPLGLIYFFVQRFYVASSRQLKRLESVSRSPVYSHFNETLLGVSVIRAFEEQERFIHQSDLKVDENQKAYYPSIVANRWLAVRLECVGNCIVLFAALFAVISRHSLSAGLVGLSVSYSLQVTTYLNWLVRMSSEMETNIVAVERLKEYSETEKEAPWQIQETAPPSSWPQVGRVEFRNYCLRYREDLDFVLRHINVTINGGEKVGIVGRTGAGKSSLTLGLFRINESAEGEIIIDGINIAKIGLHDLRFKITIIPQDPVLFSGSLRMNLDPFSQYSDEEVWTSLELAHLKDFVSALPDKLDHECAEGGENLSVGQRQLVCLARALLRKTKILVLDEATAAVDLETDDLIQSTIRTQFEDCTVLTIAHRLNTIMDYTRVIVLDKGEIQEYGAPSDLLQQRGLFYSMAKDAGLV

[13] = molecular target: T1, ATP-dependent translocase ABCB1 (Homo sapiens, UniProt P08183); test: Competitive inhibition of P-gp overexpressed in human MDA435/LCC6MDR cells assessed as accumulation of doxorubicin by Dixon plot analysis; type: cell-based
T1 sequence (P08183 whole entry): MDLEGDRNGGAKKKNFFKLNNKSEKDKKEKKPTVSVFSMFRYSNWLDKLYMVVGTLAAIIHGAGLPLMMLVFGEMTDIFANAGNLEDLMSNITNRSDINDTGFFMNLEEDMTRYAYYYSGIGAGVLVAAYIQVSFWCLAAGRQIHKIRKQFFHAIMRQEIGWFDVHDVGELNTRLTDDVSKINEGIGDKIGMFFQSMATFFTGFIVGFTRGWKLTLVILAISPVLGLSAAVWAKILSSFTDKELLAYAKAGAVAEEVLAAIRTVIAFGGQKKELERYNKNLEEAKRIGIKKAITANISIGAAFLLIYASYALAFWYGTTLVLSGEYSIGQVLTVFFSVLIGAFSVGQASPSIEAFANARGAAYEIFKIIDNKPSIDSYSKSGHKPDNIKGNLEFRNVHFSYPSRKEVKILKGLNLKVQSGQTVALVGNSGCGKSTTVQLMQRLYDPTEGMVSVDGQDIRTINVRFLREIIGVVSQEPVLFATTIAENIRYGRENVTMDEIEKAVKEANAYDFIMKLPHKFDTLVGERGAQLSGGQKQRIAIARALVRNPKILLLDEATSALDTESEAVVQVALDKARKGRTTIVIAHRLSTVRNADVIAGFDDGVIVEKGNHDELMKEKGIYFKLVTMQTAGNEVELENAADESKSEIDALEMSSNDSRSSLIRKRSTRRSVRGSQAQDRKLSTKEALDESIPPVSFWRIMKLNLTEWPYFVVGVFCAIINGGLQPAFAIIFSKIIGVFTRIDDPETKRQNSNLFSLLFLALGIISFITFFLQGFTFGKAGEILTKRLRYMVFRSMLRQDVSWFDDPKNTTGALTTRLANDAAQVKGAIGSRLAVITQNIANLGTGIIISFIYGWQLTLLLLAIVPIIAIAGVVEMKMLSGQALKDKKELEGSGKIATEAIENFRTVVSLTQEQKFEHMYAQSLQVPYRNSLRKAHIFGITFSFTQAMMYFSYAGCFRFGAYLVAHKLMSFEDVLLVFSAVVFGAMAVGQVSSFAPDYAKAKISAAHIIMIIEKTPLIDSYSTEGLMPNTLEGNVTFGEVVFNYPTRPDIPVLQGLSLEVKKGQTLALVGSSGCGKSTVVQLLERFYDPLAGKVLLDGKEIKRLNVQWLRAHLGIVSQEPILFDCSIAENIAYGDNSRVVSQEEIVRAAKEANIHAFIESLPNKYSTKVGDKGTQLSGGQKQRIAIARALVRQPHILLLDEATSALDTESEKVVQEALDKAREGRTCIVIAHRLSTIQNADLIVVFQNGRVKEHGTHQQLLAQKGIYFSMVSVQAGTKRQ

[14] = molecular target: T1, ATP-dependent translocase ABCB1; test: Inhibition of P-gp overexpressed in human MDA435/LCC6MDR cells assessed as accumulation of doxorubicin after 150 mins by fluorescence spectrophotometric analysis; type: cell-based; settings: 2.5 h
Outline: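 1 × 10⁶ LCC6MDR or LCC6 cells incubated with 20 μM DOX and graded modulator for 150 min at 37 °C, with 0.4% DMSO as negative control. Cells washed and lysed in 0.75 M HCl, 0.2% Triton X-100 in isopropanol. DOX fluorescence read at ex 460/em 610 nm. N = 2–5.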

MDR = test: Cytotoxicity against human MDA435/LCC6MDR cells expressing MDR after 72 hrs; type: functional, cell-based; outline: as §2
[15] = molecular target: T1, ATP-dependent translocase ABCB1; test: Competitive inhibition of P-gp overexpressed in human MDA435/LCC6MDR cells assessed as accumulation of doxorubicin by Lineweaver-Burk plot analysis; type: cell-based
[16] = molecular target: T2, Broad substrate specificity ATP-binding cassette transporter ABCG2 (Homo sapiens, UniProt Q9UNQ0); test: Inhibition of BCRP-mediated topotecan resistance in human HEK293/R2 cells assessed as fold decrease in topotecan IC50 for cytotoxic activity at 0.5 uM after 5 days by MTS assay relative to parental cell; type: cell-based; settings: hek293/r2, 120 h
T2 sequence (Q9UNQ0 whole entry): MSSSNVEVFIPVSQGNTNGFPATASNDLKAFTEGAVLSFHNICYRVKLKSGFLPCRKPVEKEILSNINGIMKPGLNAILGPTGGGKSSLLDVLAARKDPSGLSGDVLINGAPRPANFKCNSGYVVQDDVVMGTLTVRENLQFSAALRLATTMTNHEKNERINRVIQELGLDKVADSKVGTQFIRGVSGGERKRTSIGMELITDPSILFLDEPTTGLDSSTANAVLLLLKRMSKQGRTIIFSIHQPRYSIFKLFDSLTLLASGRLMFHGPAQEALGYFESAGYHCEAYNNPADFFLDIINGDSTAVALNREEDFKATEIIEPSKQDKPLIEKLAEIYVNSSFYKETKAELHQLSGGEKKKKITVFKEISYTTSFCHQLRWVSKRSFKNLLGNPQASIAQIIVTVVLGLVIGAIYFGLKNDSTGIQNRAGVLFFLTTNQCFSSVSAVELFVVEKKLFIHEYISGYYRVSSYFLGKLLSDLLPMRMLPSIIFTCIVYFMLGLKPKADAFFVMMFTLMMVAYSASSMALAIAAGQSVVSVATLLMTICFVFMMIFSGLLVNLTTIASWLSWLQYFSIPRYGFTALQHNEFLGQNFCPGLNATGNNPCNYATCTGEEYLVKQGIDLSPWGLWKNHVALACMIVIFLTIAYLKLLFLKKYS
Outline: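 Viability read by MTS. Topotecan IC50 taken from dose-response curves. Fold change = IC50 without modulator / IC50 with modulator. Parental HEK293/pcDNA3.1 tested for reference. N = 2−4 independent experiments, mean ± SEM.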

P-gp (ABCB1) = P-gp (ABCB1) (Homo sapiens, UniProt P08183); test: Increase in human P-gp ATPase activity at 200 uM by luciferase assay relative to basal level; settings: read-out: FC
Chain of P-gp (ABCB1) (P08183 whole entry): as the sequence (P08183 whole entry) above
Outline: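 Human P-gp membrane fraction (about 25 μg) incubated with compound at 200 μM, 0.5% DMSO basal or 100 μM vanadate. Reaction started with 5 mM MgATP, 1 h at 37 °C. Remaining ATP read by luciferase luminescence after 20 min at room temperature. Activity normalized to basal and given as stimulation fold. N = 2.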

[17] = Cytotoxicity against human LCC-6 cells after 72 hrs; type: functional, cell-based; settings: LCC-6, 72 h; outline: as §2

MIC [14] | inhibition (INH) [14] | Structure (SMILES) | Ratio (Homo sapiens [2]) | EC50 [5] | IC50 (L929) | Ratio (Homo sapiens [10]) | selectivity ratio [11] | IC50 (MDR) | IC50 [17] | also measured
0.5 µM (≈ 0.362 µg/mL) | Dose-dependent effect | O=c1cc(-c2ccc(OCCOCCN(CCOCCOc3ccc(-c4cc(=O)c5ccccc5o4)cc3)Cc3ccccc3)cc2)oc2ccccc12 | 58.9 | 148 nM | 85000 nM | 139 | 574 | > 63000 nM | > 75000 nM | fold change (FC) (Homo sapiens [1]): 1.7; EC50 [3]: 131 nM; EC50 [4]: 173 nM; EC50 [6]: 90 nM; EC50 [7]: 179 nM; EC50 [8]: 95 nM; fold change (FC) (Homo sapiens [9]): 2.1; Ratio [12]: 2.1; Ki [13]: 280 nM; Ki [15]: 340 nM; Ratio [16]: 3.8; fold induction at 200 µM (P-gp (ABCB1)): 2.7
8 µM (≈ 3.64 µg/mL) | Dose-dependent effect | COc1ccc(CCN(C)CCCC(C#N)(c2ccc(OC)c(OC)c2)C(C)C)cc1OC (stereo not given) | – | – | – | – | – | – | – | –
– | – | CCN(CCOCCOc1ccc(-c2cc(=O)c3ccccc3o2)cc1)CCOCCOc1ccc(-c2cc(=O)c3ccccc3o2)cc1 | 26.9 | 200 nM | 6900 nM | 95.7 | 34.5 | 17300 nM | 10300 nM | –
